This is an account of results in ChEMBL document CHEMBL1629444, “DNA-dependent protein kinase (DNA-PK) inhibitors. Synthesis and biological activity of quinolin-4-one and pyridopyrimidin-4-one surrogates for the chromen-4-one chemotype” (J Med Chem, 2010).

Assay [1] is described as follows: Inhibition of DNA-PK isolated from human HeLa cell extract assessed as reduction in p53 Ser15 phosphorylation by chemiluminescence assay. The assay is classed as cell-free.
The test system of assay [2] is HeLa. Nature of the assay: Potentiation of ionizing radiation-induced cytotoxicity in human HeLa cells assessed as dose modification ratio at 0.5 uM pretreated 1 hr before 2 Gy ionizing radiation by Giemsa staining relative untreated control. The assay is classed as functional. The procedure, abridged: (§1)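 HeLa cells seeded in six-well dishes and left overnight at 37 °C/5% CO2. Compound or vehicle given 1 h before a single 2 Gy X-ray dose, then incubated overnight. Medium replaced without compound and cells grown 6-8 days. Colonies Giemsa-stained and counted automatically. DMR is % survival at 2 Gy without compound divided by % survival at 2 Gy with compound.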

Assay [3] concerns HeLa. Put plainly: Potentiation of ionizing radiation-induced cytotoxicity in human HeLa cells assessed as dose modification ratio at 0.1 uM pretreated 1 hr before 2 Gy ionizing radiation by Giemsa staining relative untreated control. In kind it is functional. The procedure, abridged:
as §1

By IC50 is commonly meant the concentration that inhibits the measured activity by half. As for `COCCN1CCN(CC(=O)Nc2ccc(-c3cccc4c(=O)cc(N5CCOCC5)[nH]c34)c3oc4ccccc4c23)CC1`, the half-maximal inhibitory concentration (IC50) in assay [1] came out at 68 nM. In addition, the Ratio in the assay on HeLa [2] was determined as 1.4; in the assay with HeLa [3] it was 1.1.
Turning to `CN1CCN(CC(=O)Nc2ccc(-c3cccc4c(=O)cc(N5CCOCC5)[nH]c34)c3oc4ccccc4c23)CC1`, the IC50 in assay [1] was determined as 116 nM. Moreover, the Ratio in the assay with HeLa [2] turned out to be 1.6; in the assay on HeLa [3] it was 1.2.
For `C[C@@H]1CN(CC(=O)Nc2ccc(-c3cccc4c(=O)cc(N5CCOCC5)[nH]c34)c3oc4ccccc4c23)C[C@H](C)O1`, in that order: 37 nM, 1.6 and 1.1.
For the compound `CCN1CCN(CC(=O)Nc2ccc(-c3cccc4c(=O)cc(N5CCOCC5)[nH]c34)c3oc4ccccc4c23)CC1`, in assay [1], the IC50 stood at 77 nM. The Ratio in the assay on HeLa [2] is listed as 3.6; in the assay on HeLa [3] it was 1.2.
`O=C(CN1CCN(CCO)CC1)Nc1ccc(-c2cccc3c(=O)cc(N4CCOCC4)[nH]c23)c2oc3ccccc3c12`: the IC50 in assay [1] turned out to be 39 nM. In addition, the Ratio is reported as 1.5 in the assay with HeLa [2] and 1.3 with HeLa [3].
Consider `CC(C)NC(=O)CN1CCN(CC(=O)Nc2ccc(-c3cccc4c(=O)cc(N5CCOCC5)[nH]c34)c3oc4ccccc4c23)CC1`, for which the IC50 in assay [1] stood at 55 nM. Moreover, the Ratio was 1.6 with HeLa [2] and 1.4 with HeLa [3].
With `O=C(CCN1CCCCC1)Nc1ccc(-c2cccc3c(=O)cc(N4CCOCC4)[nH]c23)c2oc3ccccc3c12`, in assay [1], the IC50 was 314 nM. The Ratio in the assay with HeLa [2] came to 1.1; with HeLa [3] it was 1.
`C[C@@H]1CN(CCC(=O)Nc2ccc(-c3cccc4c(=O)cc(N5CCOCC5)[nH]c34)c3oc4ccccc4c23)C[C@H](C)O1`: in assay [1], the IC50 came out at 151 nM. In addition, the values for the Ratio in the assay on HeLa [2] and in the assay on HeLa [3] were 0.9 and 0.8, respectively.
